Measurements: ChEMBL document CHEMBL1765053, “Synthetic mimics of antimicrobial peptides from triaryl scaffolds” (J Med Chem, 2011)
≈ marks a conversion by molar mass, not a printed value.

Columns and labels:
[1] = tested on: Staphylococcus aureus; test: Antibacterial activity against Staphylococcus aureus ATCC 27660 after 18 hrs by microbroth dilution method; assay type: functional; conditions: ATCC 27660, 18 h
In short: (§1)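 Hancock modification of CLSI broth microdilution, adjusted to limit compound adsorption to surfaces and precipitation. Bacteria grown overnight in Mueller-Hinton broth at 37 °C. Compounds tested as di-TFA salts or diamine, from DMSO/Hancock solution (0.01% acetic acid, 0.2% BSA) 2-fold stocks diluted 10-fold into culture. Final 100 to 0.05 μg/mL, duplicate. Growth read as OD600 after 18 h at 37 °C. MIC taken as >90% growth inhibition.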

[2] = tested on: Escherichia coli; test: Antibacterial activity against Escherichia coli ATCC 25922 after 18 hrs by microbroth dilution method; assay type: functional; conditions: ATCC 25922, 18 h; in short: as §1
[3] = tested on: Klebsiella pneumoniae; test: Antibacterial activity against Klebsiella pneumoniae ATCC 13883 after 18 hrs by microbroth dilution method; assay type: functional; conditions: ATCC 13883, 18 h; in short: as §1
[4] = Toxicity in human RBC assessed as hemolysis after 1 hr; assay type: cell-based, Erythrocyte; conditions: human red blood cells (RBC)
In short: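 RBCs spun down from human whole blood and diluted in TBS to a 0.22% stock suspension. Serial 1:2 dilutions of compound in water added, highest final 1000 μg/mL. Shaken 1 h at 37 °C, then centrifuged 3000 rpm for 5 min. Supernatant diluted into water and released hemoglobin quantified. HC50 is the lowest concentration lysing 50% of RBCs.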

Row | Compound | MIC [1] [µg/mL] | MIC [2] [µg/mL] | MIC [3] [µg/mL] | HC50 at 1 h [4] [µg/mL]
1 | CC(C)(C)c1ccc(NC(=O)CCN)c(-c2ccc(-c3cc(C(C)(C)C)ccc3NC(=O)CCN)nn2)c1.O=C(O)C(F)(F)F.O=C(O)C(F)(F)F | 12.5 | 50 | 100 | 82.5
2 | CC(C)(C)c1ccc(NC(=O)CCN)c(-c2ccc(-c3cc(C(C)(C)C)ccc3NC(=O)CCN)nc2)c1.O=C(O)C(F)(F)F.O=C(O)C(F)(F)F | 12.5 | 12.5 | 25 | 39
3 | CC(C)(C)c1ccc(NC(=O)CCN)c(-c2ccc(-c3cc(C(C)(C)C)ccc3NC(=O)CCN)cc2)c1.O=C(O)C(F)(F)F.O=C(O)C(F)(F)F | 3.13 | 6.25 | 12.5 | 6.46
4 | NCCC(=O)Nc1ccc(C(F)(F)F)cc1-c1ccc(-c2cc(C(F)(F)F)ccc2NC(=O)CCN)nn1.O=C(O)C(F)(F)F.O=C(O)C(F)(F)F | 25 | 50 | 50 | 191
5 | NCCC(=O)Nc1ccc(C(F)(F)F)cc1-c1ccc(-c2cc(C(F)(F)F)ccc2NC(=O)CCN)nc1.O=C(O)C(F)(F)F.O=C(O)C(F)(F)F | 25 | 50 | > 100 | 356
6 | NCCC(=O)Nc1ccccc1-c1ccc(-c2ccccc2NC(=O)CCN)nn1.O=C(O)C(F)(F)F.O=C(O)C(F)(F)F | 50 | 50 | > 50 | > 1000
7 | NCCC(=O)Nc1ccc(C(F)(F)F)cc1-c1ccc(-c2cc(C(F)(F)F)ccc2NC(=O)CCN)cc1.O=C(O)C(F)(F)F.O=C(O)C(F)(F)F | 3.13 | 12.5 | 25 | 36.5
8 | CC(C)(C)c1ccc(NC(=O)CCCCN)c(-c2ccc(-c3cc(C(C)(C)C)ccc3NC(=O)CCCCN)nn2)c1 | 12.5 (≈ 21.8 µM) | 25 (≈ 43.6 µM) | 25 (≈ 43.6 µM) | –
9 | CC(C)(C)c1ccc(NC(=O)CCCCN)c(-c2ccc(-c3cc(C(C)(C)C)ccc3NC(=O)CCCCN)cc2)c1.O=C(O)C(F)(F)F.O=C(O)C(F)(F)F | 3.13 | 6.25 | 12.5 | 34.5
10 | CC(C)(C)c1ccc(NC(=O)CCCCNC(=N)N)c(-c2ccc(-c3cc(C(C)(C)C)ccc3NC(=O)CCCCNC(=N)N)cc2)c1.O=C(O)C(F)(F)F.O=C(O)C(F)(F)F | 0.78 | 6.25 | 12.5 | 12.8
11 | H-GIGKFLKKAKKFGKAFVKILKK-NH2 [PEXIGANAN] | 8 | 16 | – | 120
